{"source": "ChEMBL document CHEMBL1152990", "about": "“The mechanism of action of beta-D-2'-deoxy-2'-fluoro-2'-C-methylcytidine involves a second metabolic pathway leading to beta-D-2'-deoxy-2'-fluoro-2'-C-methyluridine 5'-triphosphate, a potent inhibitor of the hepatitis C virus RNA-dependent RNA polymerase” (Antimicrob Agents Chemother, 2008)", "key": {"Huh-7 [1]": {"tested_on": "Huh-7", "experiment": "Activity of cloned NDPK in human HuH7 cells assessed as formation of uridine triphosphate by spectrophotometry", "format": "cell-based", "in_short": "(§1)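 Recombinant human kinase read out by PK/LDH coupling, following NADH oxidation at 340 nm. Rates were measured over varied substrate levels and fitted for steady-state parameters.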"}, "Huh-7 [2]": {"tested_on": "Huh-7", "experiment": "Ratio of Kcat to Km for cloned NDPK in human HuH7 cells assessed as formation of uridine triphosphate by spectrophotometry", "format": "cell-based", "in_short": "as §1"}, "Hepatitis C virus [3]": {"tested_on": "Hepatitis C virus", "experiment": "Antiviral activity against wild type HCV infected in human HuH7 cells assessed as inhibition of viral RNA replication after 4 days by replicon assay in absence of DCTD inhibitor zedularine", "format": "functional", "conditions": "Hepacivirus hominis; Huh-7", "in_short": "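Clone A Huh-7 replicon cells at 1,500 cells/well, without G418. Threefold serial compound dilutions were given with or without 100 μM zebularine, for 4 days at 37°C in 5% CO2. Replicon RNA was quantified by single-step multiplex RT-PCR, and activity was taken as ΔCT relative to the no-drug control.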"}, "Hepatitis C virus [4]": {"tested_on": "Hepatitis C virus", "experiment": "Antiviral activity against HCV harboring NS5B polymerase S282T mutation infected in human HuH7 cells assessed as inhibition of viral RNA replication after 4 days by replicon assay in absence of DCTD inhibitor zedularine", "format": "functional", "conditions": "Hepacivirus hominis; Huh-7", "in_short": "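Huh-7 clone A subgenomic replicon cells carrying NS5B S282T (selected by serial passage with 2′-C-methyladenosine) were seeded at 1,500 cells/well without G418. Threefold compound dilutions were added alone or with 100 μM zebularine, followed by 4 days at 37°C, 5% CO2. Replicon RNA was quantified by single-step multiplex RT-PCR, and activity was taken as ΔCT versus the no-drug control to give EC90.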"}, "Hepacivirus hominis [5]": {"tested_on": "Hepacivirus hominis", "experiment": "Ratio of Ki to Km for wild type HCV NS5B polymerase", "in_short": "(§2)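 De novo RNA synthesis by NS5B lacking 21 C-terminal residues, in 50 mM HEPES pH 7.5 with 5 mM MgCl2 and 2 mM DTT at 27°C. Template was unprimed minus-IRES RNA, 2.8 μg each of enzyme and template. CTP 10 μM, ATP and GTP 100 μM; 32P-UTP and inhibitor were varied. Aliquots were quenched with EDTA/NaCl/citrate.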"}, "[6]": {"tested_on": "RNA-directed RNA polymerase (Hepacivirus hominis), O39930 [S282T]", "experiment": "Ratio of Ki to Km for HCV NS5B polymerase S282T mutant", "in_short": "(§3)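 Recombinant HCV NS5B S282T (21-aa C-terminally truncated, E. coli-expressed, metal-affinity purified) in a de novo steady-state RNA synthesis assay on an unprimed minus-IRES RNA template. Run at 27°C in 50 mM HEPES pH 7.5 with 5 mM MgCl2 and 2 mM DTT. For the CTP analog, UTP/GTP/ATP were fixed at 10/100/100 μM while 32P-CTP and the inhibitor were varied. For the UTP analog, CTP/ATP/GTP were fixed at 10/100/100 μM while 32P-UTP and the inhibitor were varied.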"}, "Hepacivirus hominis [7]": {"tested_on": "Hepacivirus hominis", "experiment": "Fold resistance, ratio of Ki/Km for HCV NS5B polymerase S282T mutant to Ki/Km for wild type HCV NS5B polymerase", "in_short": "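Ki and Km were measured for wild-type and S282T NS5B (C-terminal Δ21) by steady-state de novo RNA synthesis. Conditions were an unprimed minus-IRES template, 27°C, 50 mM HEPES pH 7.5, 5 mM MgCl2, 2 mM DTT, and varied 32P-labelled natural NTP with varied inhibitor. Fold resistance = (Ki/Km mutant)/(Ki/Km wild type).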"}, "[8]": {"tested_on": "C[C@@]1(F)[C@H](O)[C@@H](CO)O[C@H]1n1ccc(N)nc1=O", "experiment": "Ratio of Kcat to Km for cloned 2'-deoxycytidine kinase in human HepG2 cells assessed as formation of formation of […] monophosphate by spectrophotometry", "format": "cell-based"}, "Huh-7 [9]": {"tested_on": "Huh-7", "experiment": "Ratio of Kcat to Km for cloned NDPK in human HuH7 cells assessed as formation of […] triphosphate by spectrophotometry", "format": "cell-based"}, "[10]": {"tested_on": "C[C@@]1(F)[C@H](O)[C@@H](COP(=O)(O)OP(=O)(O)OP(=O)(O)O)O[C@H]1n1ccc(=O)[nH]c1=O", "experiment": "(§4) Activity of HCV NS5B polymerase S282T mutant", "conditions": "Hepacivirus hominis", "in_short": "as §3"}, "[11]": {"tested_on": "C[C@@]1(F)[C@H](O)[C@@H](COP(=O)(O)OP(=O)(O)OP(=O)(O)O)O[C@H]1n1ccc(N)nc1=O", "experiment": "as §4", "conditions": "Hepacivirus hominis", "in_short": "as §3"}, "[12]": {"molecular_target": "T1, Uridine-cytidine kinase 1 (Homo sapiens) (UniProt Q9HA47)", "T1 sequence (whole entry)": "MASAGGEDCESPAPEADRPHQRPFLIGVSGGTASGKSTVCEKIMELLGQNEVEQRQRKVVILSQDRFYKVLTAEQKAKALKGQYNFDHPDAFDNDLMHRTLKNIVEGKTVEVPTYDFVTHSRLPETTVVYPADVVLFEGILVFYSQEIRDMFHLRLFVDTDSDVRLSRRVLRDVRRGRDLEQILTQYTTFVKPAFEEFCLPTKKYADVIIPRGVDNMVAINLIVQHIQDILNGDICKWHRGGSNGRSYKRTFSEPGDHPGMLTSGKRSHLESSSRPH", "experiment": "Activity of cloned uridine-cytidine kinase 1 in human HuH7 cells up to 1 mM", "format": "cell-based", "conditions": "Huh-7"}, "[13]": {"molecular_target": "Deoxycytidine kinase (Homo sapiens) (UniProt P27707)", "sequence (P27707 whole entry, looked up)": "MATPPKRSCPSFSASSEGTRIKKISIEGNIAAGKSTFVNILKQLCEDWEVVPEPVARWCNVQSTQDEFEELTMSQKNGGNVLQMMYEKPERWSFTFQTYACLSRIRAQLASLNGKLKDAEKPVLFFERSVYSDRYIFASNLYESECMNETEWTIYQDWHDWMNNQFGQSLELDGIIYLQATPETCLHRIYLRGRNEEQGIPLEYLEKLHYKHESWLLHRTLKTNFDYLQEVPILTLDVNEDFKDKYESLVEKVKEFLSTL", "experiment": "Activity of cloned deoxycytidine kinase in human HepG2 cells up to 1 mM", "format": "cell-based"}, "[14]": {"molecular_target": "T2, Thymidine kinase, cytosolic (Homo sapiens) (UniProt P04183)", "T2 sequence (whole entry)": "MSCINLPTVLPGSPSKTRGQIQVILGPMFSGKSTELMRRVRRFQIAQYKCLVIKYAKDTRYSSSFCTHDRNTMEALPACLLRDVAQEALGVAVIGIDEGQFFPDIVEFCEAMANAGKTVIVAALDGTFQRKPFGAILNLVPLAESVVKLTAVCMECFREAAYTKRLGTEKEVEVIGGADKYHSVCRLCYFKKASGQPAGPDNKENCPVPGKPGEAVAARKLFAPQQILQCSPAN", "experiment": "Activity of thymidine kinase 1 up to 1 mM"}, "[15]": {"molecular_target": "T3, Thymidine kinase 2, mitochondrial (Homo sapiens) (UniProt O00142)", "T3 sequence (whole entry)": "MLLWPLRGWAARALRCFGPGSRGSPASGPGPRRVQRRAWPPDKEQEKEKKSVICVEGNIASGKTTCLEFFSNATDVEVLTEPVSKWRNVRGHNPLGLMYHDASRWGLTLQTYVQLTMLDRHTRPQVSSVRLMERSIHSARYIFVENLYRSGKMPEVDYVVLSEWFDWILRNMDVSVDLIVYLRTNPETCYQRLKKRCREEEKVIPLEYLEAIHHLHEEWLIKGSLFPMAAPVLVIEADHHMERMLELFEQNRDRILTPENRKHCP", "experiment": "Activity of thymidine kinase 2 up to 1 mM"}, "Hepacivirus hominis [16]": {"tested_on": "Hepacivirus hominis", "experiment": "Activity of wild type HCV NS5B polymerase", "in_short": "as §2"}, "Huh-7 [17]": {"tested_on": "Huh-7", "experiment": "Ratio of Kcat to Km for cloned NDPK in human HuH7 cells assessed as formation of RO2433 triphosphate by spectrophotometry", "format": "cell-based", "in_short": "as §1"}, "[18]": {"molecular_target": "Creatine kinase B-type (Homo sapiens) (UniProt P12277)", "sequence (P12277 whole entry, canonical isoform)": "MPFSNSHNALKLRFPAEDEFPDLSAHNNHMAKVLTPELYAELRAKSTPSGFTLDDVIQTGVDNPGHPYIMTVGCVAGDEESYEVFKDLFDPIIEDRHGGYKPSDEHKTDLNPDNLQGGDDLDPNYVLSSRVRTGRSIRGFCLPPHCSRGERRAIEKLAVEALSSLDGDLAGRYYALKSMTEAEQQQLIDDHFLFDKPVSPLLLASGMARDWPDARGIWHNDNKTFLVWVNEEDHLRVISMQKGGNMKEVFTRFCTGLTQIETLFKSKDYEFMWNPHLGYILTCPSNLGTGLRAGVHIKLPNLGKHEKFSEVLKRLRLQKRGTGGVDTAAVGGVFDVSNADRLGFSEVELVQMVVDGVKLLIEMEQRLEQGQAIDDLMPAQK", "experiment": "Activity of human creatine kinase isoform BB assessed as formation of RO2433 triphosphate at 200 uM"}, "Homo sapiens": {"species_on_record": "Homo sapiens", "experiment": "Activity of human creatine kinase isoform MB assessed as formation of RO2433 triphosphate at 200 uM"}, "[19]": {"molecular_target": "Creatine kinase M-type (Homo sapiens) (UniProt P06732)", "sequence (P06732 whole entry, canonical isoform)": "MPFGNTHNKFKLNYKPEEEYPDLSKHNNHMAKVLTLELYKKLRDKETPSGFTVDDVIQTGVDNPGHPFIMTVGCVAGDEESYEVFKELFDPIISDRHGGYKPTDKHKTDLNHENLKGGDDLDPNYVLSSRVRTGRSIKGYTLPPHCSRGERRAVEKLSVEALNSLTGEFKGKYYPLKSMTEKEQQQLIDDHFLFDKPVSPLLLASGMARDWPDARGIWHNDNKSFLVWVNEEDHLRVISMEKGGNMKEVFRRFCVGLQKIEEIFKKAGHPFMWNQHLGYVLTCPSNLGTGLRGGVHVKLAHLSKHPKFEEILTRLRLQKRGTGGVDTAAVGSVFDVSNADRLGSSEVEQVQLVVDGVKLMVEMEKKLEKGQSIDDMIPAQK", "experiment": "Activity of human creatine kinase isoform MM assessed as formation of RO2433 triphosphate at 200 uM"}, "[20]": {"molecular_target": "T4, Phosphoglycerate kinase (Saccharomyces cerevisiae S288c) (UniProt P00560)", "T4 sequence (whole entry)": "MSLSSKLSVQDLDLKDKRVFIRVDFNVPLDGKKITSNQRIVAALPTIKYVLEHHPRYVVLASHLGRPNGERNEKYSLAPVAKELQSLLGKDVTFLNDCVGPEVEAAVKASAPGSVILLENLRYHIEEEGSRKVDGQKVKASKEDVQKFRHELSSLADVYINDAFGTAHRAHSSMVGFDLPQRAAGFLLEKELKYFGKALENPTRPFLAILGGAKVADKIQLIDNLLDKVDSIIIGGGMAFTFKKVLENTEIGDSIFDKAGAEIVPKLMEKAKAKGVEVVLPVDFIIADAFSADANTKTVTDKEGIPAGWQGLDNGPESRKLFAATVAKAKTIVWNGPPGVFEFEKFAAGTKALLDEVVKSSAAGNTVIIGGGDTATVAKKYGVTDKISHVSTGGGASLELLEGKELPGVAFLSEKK", "experiment": "Activity of yeast 3-phosphoglycerate kinase assessed as formation of RO2433 triphosphate at 200 uM"}}, "note": "Activity calls are given as the source filed them. The calls are words filed in the database; no cut-off is given here.", "data": [{"compound": "O=c1ccn([C@@H]2O[C@H](COP(=O)(O)OP(=O)(O)O)[C@@H](O)[C@H]2O)c(=O)[nH]1", "values": [{"measurement": "Km", "setting": "Huh-7 [1]", "value": 156, "unit": "µM"}, {"measurement": "kcat", "setting": "Huh-7 [1]", "value": 145, "unit": "s⁻¹"}, {"measurement": "kcat/Km", "setting": "Huh-7 [2]", "value": 930000, "unit": "M⁻¹ s⁻¹"}]}, {"compound": "C[C@@]1(F)[C@H](O)[C@@H](COP(=O)(O)O)O[C@H]1n1ccc(=O)[nH]c1=O", "values": [{"measurement": "Activity", "setting": "Hepatitis C virus [3]", "value": "Active"}, {"measurement": "Activity", "setting": "Hepatitis C virus [4]", "value": "Active"}]}, {"compound": "C[C@@]1(F)[C@H](O)[C@@H](COP(=O)(O)OP(=O)(O)OP(=O)(O)O)O[C@H]1n1ccc(=O)[nH]c1=O", "values": [{"measurement": "Ki/Km", "setting": "Hepacivirus hominis [5]", "value": 6.2}, {"measurement": "Ki/Km", "setting": "[6]", "value": 147}, {"measurement": "Ratio", "setting": "Hepacivirus hominis [7]", "value": 23.7}]}, {"compound": "Deoxycytidine kinase (Homo sapiens), P27707", "values": [{"measurement": "kcat/Km", "setting": "[8]", "value": 1.9, "unit": "×10⁻⁴ /µM/s"}]}, {"compound": "C[C@@]1(F)[C@H](O)[C@@H](COP(=O)(O)OP(=O)(O)O)O[C@H]1n1ccc(N)nc1=O", "values": [{"measurement": "kcat/Km", "setting": "Huh-7 [9]", "value": 15000, "unit": "M⁻¹ s⁻¹"}]}, {"compound": "RNA-directed RNA polymerase (Hepacivirus hominis), O39930 S282T", "values": [{"measurement": "Km", "setting": "[10]", "value": 0.15, "unit": "µM"}, {"measurement": "Km", "setting": "[11]", "value": 0.052, "unit": "µM"}]}, {"compound": "C[C@@]1(F)[C@H](O)[C@@H](CO)O[C@H]1n1ccc(=O)[nH]c1=O", "values": [{"measurement": "Activity", "setting": "[12]", "value": "inactive"}, {"measurement": "Activity", "setting": "[13]", "value": "inactive"}, {"measurement": "Activity", "setting": "[14]", "value": "inactive"}, {"measurement": "Activity", "setting": "[15]", "value": "inactive"}]}, {"compound": "C[C@@]1(F)[C@H](O)[C@@H](COP(=O)(O)OP(=O)(O)OP(=O)(O)O)O[C@H]1n1ccc(N)nc1=O", "values": [{"measurement": "Km", "setting": "Hepacivirus hominis [16]", "value": 0.074, "unit": "µM"}, {"measurement": "Ki/Km", "setting": "Hepacivirus hominis [5]", "value": 0.8}, {"measurement": "Ki/Km", "setting": "[6]", "value": 6}, {"measurement": "Ratio", "setting": "Hepacivirus hominis [7]", "value": 7.5}]}, {"compound": "C[C@@]1(F)[C@H](O)[C@@H](COP(=O)(O)OP(=O)(O)O)O[C@H]1n1ccc(=O)[nH]c1=O", "values": [{"measurement": "kcat/Km", "setting": "Huh-7 [17]", "value": 46000, "unit": "M⁻¹ s⁻¹"}, {"measurement": "Activity", "setting": "[18]", "value": "inactive"}, {"measurement": "Activity", "setting": "Homo sapiens", "value": "inactive"}, {"measurement": "Activity", "setting": "[19]", "value": "inactive"}, {"measurement": "Activity", "setting": "[20]", "value": "inactive"}]}]}
